According to ChEMBL document CHEMBL1122233, “Antihypertensive 9-substituted 1-oxa-4,9-diazaspiro[5.5]undecan-3-ones” (J Med Chem, 1983):

Legend:
Rattus norvegicus [1] = test: Percentage fall in systolic blood pressure after 4 hours at 3.1 mg/kg given perorally; format: functional, organism-based; design: dose 3.1 mg/kg; conditions: Artery
Outline: (§1)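 Male Okamoto-Aoki spontaneously hypertensive rats, trained, in groups of four matched for mean systolic pressure; five treated groups and one vehicle control run concurrently. Oral dosing in water (solution or suspension, 0.1 mL/10 g) on two consecutive mornings. On day 2, rats were restrained at 30.0 ± 1.0 °C and tail-cuff systolic pressure recorded at 1–4 h; percent fall versus control, 1-tail t test, p ≤ 0.05.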

Rattus norvegicus [2] = test: (§2) Percentage fall in systolic blood pressure after 4 hours at 12.5 mg/kg given perorally; format: functional, Artery; conditions: route oral
Outline: (§3)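 Male Okamoto-Aoki SHR, four per group, with a concurrent vehicle control group. Oral dosing in water (0.1 mL/10 g) on two consecutive mornings. After the day-2 dose, rats were restrained in a 30 °C chamber. Tail-cuff systolic pressure was taken at 1-4 h from four traces per rat. Result is % decrease versus control mean, by 1-tailed t test, p ≤ 0.05.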

Rattus norvegicus [3] = test: Percentage fall in systolic blood pressure after 2 hours at 3.1 mg/kg given perorally; format: functional, Artery; conditions: route oral; outline: as §1
Rattus norvegicus [4] = test: (§4) Percentage fall in systolic blood pressure after 2 hours at 12.5 mg/kg given perorally; format: functional, Artery; conditions: route oral; outline: as §3
Rattus norvegicus [5] = test: Percentage fall in systolic blood pressure after 1 hours at 3.1 mg/kg given perorally; format: functional, Artery; conditions: route oral; outline: as §1
Rattus norvegicus [6] = test: Percentage fall in systolic blood pressure after 3 hours at 3.1 mg/kg given perorally; format: functional, organism-based; design: dose 3.1 mg/kg; conditions: Artery; outline: as §1
Rattus norvegicus [7] = test: Percentage fall in systolic blood pressure after 1 hours at 12.5 mg/kg given perorally; format: functional, Artery; conditions: route oral; outline: as §1
Rattus norvegicus [8] = test: (§5) Percentage fall in systolic blood pressure after 3 hours at 12.5 mg/kg given perorally; format: functional, Artery; conditions: route oral; outline: as §3
Rattus norvegicus [9] = test: as §4; format: functional, organism-based; design: dose 12.5 mg/kg; conditions: Artery; outline: as §3
Rattus norvegicus [10] = test: as §2; format: functional, organism-based; design: dose 12.5 mg/kg; conditions: Artery; outline: as §3
Rattus norvegicus [11] = test: Percentage fall in systolic blood pressure after 4 hours at 50 mg/kg given perorally; format: functional, Artery; conditions: route oral; outline: as §3
Rattus norvegicus [12] = test: Percentage fall in systolic blood pressure after 2 hours at 50 mg/kg given perorally; format: functional, Artery; conditions: route oral; outline: as §3
Rattus norvegicus [13] = test: Percentage fall in systolic blood pressure after 1 hr at 12.5 mg/kg given perorally; format: functional, Artery; conditions: route oral; outline: as §3
Rattus norvegicus [14] = test: Percentage fall in systolic blood pressure after 1 hr at 50 mg/kg given perorally; format: functional, Artery; conditions: route oral; outline: as §3
Rattus norvegicus [15] = test: as §5; format: functional, organism-based; design: dose 12.5 mg/kg; conditions: Artery; outline: as §3
Rattus norvegicus [16] = test: Percentage fall in systolic blood pressure after 3 hours at 50 mg/kg given perorally; format: functional, Artery; conditions: route oral; outline: as §3
Rattus norvegicus [17] = test: Percentage fall in systolic blood pressure after 2 hours at 25 mg/kg given perorally; format: functional, organism-based; design: dose 25 mg/kg; conditions: Artery; outline: as §1
Rattus norvegicus [18] = test: Percentage fall in systolic blood pressure after 3 hours at 25 mg/kg given perorally; format: functional, Artery; conditions: route oral; outline: as §1
Rattus norvegicus [19] = test: Percentage fall in systolic blood pressure after 1 hr at 25 mg/kg given perorally; format: functional, Artery; conditions: route oral; outline: as §1
Rattus norvegicus [20] = test: Percentage fall in systolic blood pressure after 4 hours at 25 mg/kg given perorally; format: functional, Artery; conditions: route oral; outline: as §1

Q: With `CN1CC2(CCN(CCCC(=O)c3ccc(F)cc3)CC2)OCC1=O` as the molecule, how does the “Decrease in SBP” value (Rattus norvegicus [1]) read?
A: Not significant

Q: And the “Decrease in SBP” value (Rattus norvegicus [2])?
A: 19%

Q: And the “Decrease in SBP” value (Rattus norvegicus [3])?
A: 27%

Q: And the “Decrease in SBP” value (Rattus norvegicus [4])?
A: 37%

Q: What about the “Decrease in SBP” value (Rattus norvegicus [5]) of the same molecule?
A: 26%

Q: And the “Decrease in SBP” value (Rattus norvegicus [6])?
A: Not significant

Q: What about the “Decrease in SBP” value (Rattus norvegicus [7]) of the same molecule?
A: 46%

Q: What about the “Decrease in SBP” value (Rattus norvegicus [8]) of the same molecule?
A: 25%

Q: How did the “Decrease in SBP” value (Rattus norvegicus [9]) turn out when `O=C1COC2(CCN(CCc3c[nH]c4ccccc34)CC2)CN1c1ccccc1` was run?
A: Not significant

Q: And the “Decrease in SBP” value (Rattus norvegicus [10])?
A: Not significant

Q: What about the “Decrease in SBP” value (Rattus norvegicus [11]) of the same molecule?
A: 40%

Q: What about the “Decrease in SBP” value (Rattus norvegicus [12]) of the same molecule?
A: 59%

Q: And the “Decrease in SBP” value (Rattus norvegicus [13])?
A: 19%

Q: What about the “Decrease in SBP” value (Rattus norvegicus [14]) of the same molecule?
A: 45%

Q: And the “Decrease in SBP” value (Rattus norvegicus [15])?
A: Not significant

Q: What about the “Decrease in SBP” value (Rattus norvegicus [16]) of the same molecule?
A: 45%

Q: What does the source list for `O=C1COC2(CCN(CCc3ccc(O)cc3)CC2)CN1`?
A: Decrease in SBP (Rattus norvegicus [17]): Not significant; Decrease in SBP (Rattus norvegicus [18]): 11%; Decrease in SBP (Rattus norvegicus [19]): 13%; Decrease in SBP (Rattus norvegicus [20]): 21%
